Tests used:
[1] = tested on: Canis familiaris; test: Reduction in acid response to histamine(160 ug/kg/h i.v.) in anesthetized dogs with acute gastric fistula.; assay type: functional; conditions: Canis lupus familiaris, Stomach, iv
Method in brief: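 Mongrel dogs of 8–10 kg, fasted 24 h and anesthetized with pentobarbital 30 mg/kg i.v. Pylorus and esophagus ligated, with a stainless steel cannula in the stomach. Histamine infused at 160 μg/(kg h), drugs given i.v., gastric juice collected every 15 min. Inhibition taken from predrug minus minimum acid output (within 45 min). ED50 from a semilog dose-response plot.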

[2] = species on record: Cavia porcellus; test: Dose representing 50% inhibition of positive chronotropic response to histamine in guinea pig atrium (5 x 10e -6M); assay type: functional; conditions: Cardiac atrium, read-out: ED50 (the source's name)
Method in brief: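 Isolated right atria from guinea pig, three to four preparations per compound. Test agent added 10 min ahead of histamine (5 × 10⁻⁶ M). Read-out is inhibition of the histamine-induced rise in atrial rate. Percent inhibition plotted against log concentration, and the 50%-inhibiting dose read from that curve; means ± SE.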

Row | SMILES | ED50 [1] [mg/kg] | EC50 [2] [µM]
1 | Cc1[nH]cnc1CSCCC(=N)NC(N)=O.Cl.Cl | 0.22 | 0.9
2 | C/N=C(/NC)Nc1nc(CSCCC(=N)NC#N)cs1 | – | > 100
3 | N#CNC(=N)CCSCc1ccc(CN2CCOCC2)o1 | – | > 100
4 | NC(=O)CCSCc1csc(N=C(N)N)n1 | – | 1
5 | C#CC/N=C(/CCSCc1nc[nH]c1C)NC#N | – | > 100
6 | CN(C)Cc1ccc(CSCCC(=N)NC#N)s1 | 4.4 | 13
7 | Cl.Cl.N=C(N)Nc1nc(CSCCC(=N)NC(N)=O)cs1 | 0.0064 | 0.074
8 | N#CNC(=N)CCCOc1cccc(CN2CCCC2)c1 | 3.5 | 13
9 | N#C/N=C(\N)CCSCc1csc(N)n1 | – | > 100
10 | N#CNC(=N)CCSCc1ccc(CN2CCCCC2)o1 | – | 35
11 | CN/C(=N\CCSCc1nc[nH]c1C)NC#N [CIMETIDINE] | 0.33 | 2.7
12 | CN(C)Cc1ccc(CSCCC(=N)NC#N)o1 | 0.28 | 2.1
13 | C/N=C(/CCSCc1ccc(CN(C)C)o1)NC#N | > 10 | 170
14 | C/N=C(/N)Nc1nc(CSCCC(=N)NC#N)cs1 | – | 1.2
15 | N#CNC(=N)CCSCc1nc[nH]n1 | – | > 100
16 | N#CNC(=N)CCCOc1cccc(CN2CCCCC2)c1 | 2.3 | 4.7
17 | Cc1[nH]cnc1CSCCC(=N)NC#N | – | > 100

Row | SMILES | ED50 [1] [mg/kg] | EC50 [2] [µM]
18 | CCc1[nH]cnc1CSCCC(=N)NC(N)=O.Cl.Cl | 0.33 | 2
19 | Cl.Cl.N=C(CCSCc1ccccn1)NC(N)=O | 2.5 | 12
20 | C/N=C(/CCSCc1[nH]cnc1C)NC#N | – | > 100
21 | C/N=C(/CCSCc1csc(N=C(N)N)n1)NC#N | 0.39 | 0.98
22 | CC(=N)Nc1nc(CSCCC(=N)NC#N)cs1 | – | 9.1
23 | CN(C)Cc1cccc(OCCCC(=N)NC#N)c1 | 9 | 20
24 | N#CNC(=N)CCSCc1ccccn1 | – | > 100
25 | Cl.Cl.N=C(CCSCc1nc[nH]n1)NC(N)=O | 6.9 | 41
26 | CC(=N)Nc1nc(CSCCC(=N)NC(N)=O)cs1 | – | 2.5
27 | CN(C)Nc1nc(CSCCC(=N)NC#N)cs1 | – | > 100
28 | N=C(CCSCc1[nH]cnc1C(F)(F)F)NC(N)=O | – | > 100
29 | N#CNC(=N)CCSCc1csc(NC(=N)N)n1 | 0.018 | 0.18
30 | C/N=C(/N)Nc1nc(CSCCC(=N)NC(N)=O)cs1.Cl.Cl | 0.046 | 0.32
31 | Cl.Cl.N=C(CCSCc1c[nH]cn1)NC(N)=O | 1.3 | 5.3
32 | N=C(N)Nc1nc(CSCCC(=N)NC(N)=O)no1 | – | 26
33 | N#CNC(=N)CCSCc1noc(NC(=N)N)n1 | – | > 100
34 | N#CNC(=N)CCCCc1csc(NC(=N)N)n1 | 0.022 | 0.12

Reference: ChEMBL document CHEMBL1122683, “Histamine H2 receptor antagonists. 1. Synthesis of N-cyano and N-carbamoyl amidine derivatives and their biological activities” (1984)
